Source: ChEMBL document CHEMBL4229525, “Anti-angiogenic and anticancer effects of baicalein derivatives based on transgenic zebrafish model” (Bioorg Med Chem, 2018)

Experiments:
[1] = Toxicity index, ratio of MTC for 24 to 72 hrs post fertilized zebra fish embryo harboring fli1:EGFP to MEC for antiangiogenic activity in 24 to 72 hrs post fertilized zebra fish embryo harboring fli1:EGFP; type: organism-based, Danio rerio; conditions: fli1:EGFP transgenic, zebrafish, in vivo
Method in brief: (§1)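 Dechorionated Tg(fli1:EGFP) embryos at 24 hpf, 20 per group, were kept in 1 mL embryo water with compound at 28.5 °C for a further 48 h. Compound was tested at 1, 5, 10, 25, 50, 75, 100, 150 and 200 μM. At 72 hpf, embryos anaesthetised with 0.016% tricaine had their ISVs imaged by fluorescence microscopy, with SU5416 as positive control. Definitions used: LOEC is anti-angiogenic effect in most larvae; LOTC is lowest toxic concentration; LC100 is total embryo lethality. TI = LOTC/LOEC; AI = LC100/LOEC.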

[2] = organism: Danio rerio; experiment: Antiangiogenic activity in 24 to 72 hrs post fertilized zebra fish embryo harboring fli1:EGFP after 48 hrs by fluorescence microscopic analysis; type: functional
Method in brief: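 Tg(fli1:EGFP) zebrafish: 20 dechorionated 24 hpf embryos per group in 1 mL embryo water with compound (1, 5, 10, 25, 50, 75, 100, 150, 200 μM), 28.5 °C for 48 h. Embryos anaesthetised in 0.016% tricaine; ISVs imaged by fluorescence microscopy at 72 hpf and scored for vessel defects and overall morphology. SU5416 positive control.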

[3] = organism: Danio rerio; experiment: Toxicity in 24 to 72 hrs post fertilized zebra fish embryo harboring fli1:EGFP; type: organism-based; conditions: zebrafish, in vivo; method in brief: as §1
[4] = Antiangiogenic index, ratio of LC100 for 24 to 72 hrs post fertilized zebra fish embryo harboring fli1:EGFP to MEC for antiangiogenic activity in 24 to 72 hrs post fertilized zebra fish embryo harboring fli1:EGFP; type: toxicity, organism-based, Danio rerio; conditions: fli1:EGFP transgenic, zebrafish, in vivo; method in brief: as §1

SMILES | selectivity ratio [1] | MEC [2] [µM] | LC100 [3] | MTC [3] | selectivity ratio [4]
O=C(COc1c(OCc2ccccc2)cc2oc(-c3ccccc3)cc(=O)c2c1O)N1CCN(c2ncccn2)CC1 | 1 | 75 | 100 µM | 75 µM | 1.3
CCN1CCN(C(=O)COc2c(OCc3ccccc3)cc3oc(-c4ccccc4)cc(=O)c3c2O)CC1 |  |  | Nd(Insoluble) | Nd(Insoluble) | 
O=c1cc(-c2ccccc2)oc2cc(O)c(OCCCCCNCCO)c(O)c12 | 2 | 25 | 100 µM | 50 µM | 4
O=C(O)CCC(=O)OCCOc1c(O)cc2oc(-c3ccccc3)cc(=O)c2c1O | > 1.5 | 50 | 75 µM | > 75 µM | 1.5
O=C(COc1c(OCc2ccccc2)cc2oc(-c3ccccc3)cc(=O)c2c1O)NCCO | 1 | 100 | 200 µM | 100 µM | 2
CCN(CC)C(=O)COc1c(O)cc2oc(-c3ccccc3)cc(=O)c2c1O | 1 | 200 | 200 µM | 200 µM | 1
CN1CCN(C(=O)COc2c(OCc3ccccc3)cc3oc(-c4ccccc4)cc(=O)c3c2O)CC1 | 1 | 10 | 50 µM | 10 µM | 5
CN1CCN(C(=O)COc2c(O)cc3oc(-c4ccccc4)cc(=O)c3c2O)CC1 | 1.5 | 10 | 50 µM | 15 µM | 5
O=C(COc1c(OCc2ccccc2)cc2oc(-c3ccccc3)cc(=O)c2c1O)N1CCOCC1 | 1 | 50 | 100 µM | 50 µM | 2
Cc1cc(C)c(/C=C2\C(=O)Nc3ccccc32)[nH]1 [SEMAXANIB] | 1.5 | 1 | 5 µM | 1.5 µM | 5
O=c1cc(-c2ccccc2)oc2cc(O)c(OCCO)c(O)c12 | 2 | 5 | 50 µM | 10 µM | 10
O=C(O)COc1c(O)cc2oc(-c3ccccc3)cc(=O)c2c1O |  | >50 | 50 µM | > 50 µM | 
O=C(COc1c(OCc2ccccc2)cc2oc(-c3ccccc3)cc(=O)c2c1O)N1CCN(CCO)CC1 | 1 | 200 | 200 µM | 200 µM | 1
O=C(COc1c(OCc2ccccc2)cc2oc(-c3ccccc3)cc(=O)c2c1O)N1CCCC1 | 1 | 100 | > 200 µM | 100 µM | > 2
O=C(COc1c(OCc2ccccc2)cc2oc(-c3ccccc3)cc(=O)c2c1O)N(CCO)CCO | 1 | 100 | 200 µM | 100 µM | 2
O=c1cc(-c2ccccc2)oc2cc(O)c(OCCCO)c(O)c12 | 1 | 2.5 | 15 µM | 2.5 µM | 6
COc1c(OCCCN(C)CCO)c(O)cc2oc(-c3ccccc3)cc(=O)c12 | 1 | 100 | > 200 µM | 100 µM | > 2
CN(C)CCNC(=O)COc1c(O)cc2oc(-c3ccccc3)cc(=O)c2c1O | 1 | 100 | > 200 µM | 100 µM | > 2
O=C(COc1c(O)cc2oc(-c3ccccc3)cc(=O)c2c1O)N(CCO)CCO |  | >200 | > 200 µM | > 200 µM | 
